Laboratory results taken from ChEMBL document CHEMBL1138144 (J Med Chem, 2006).

Columns and labels:
[1] = biological target: T1, Sodium-dependent dopamine transporter (Homo sapiens, UniProt Q01959); assay: Inhibition of [3H] dopamine uptake into human DAT expressed in HEK293 cells; type: functional, cell-based
Summary of the method: (§1)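 Confluent HEK293 cells expressing hDAT or hSERT, scraped into Krebs-HEPES. Preincubated 10 min at 25°C with compound (0.1% DMSO final). Uptake started with [3H]dopamine or [3H]serotonin (20 nM final) and stopped after 10 min by filtration on PEI-soaked GF/C filters. Non-specific uptake: 5 µM mazindol (DAT) or 5 µM imipramine (SERT). IC50 from triplicate 6-concentration curves, 2–3 independent determinations.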

[2] = biological target: T2, Sodium-dependent serotonin transporter (Homo sapiens, UniProt P31645); assay: Displacement of [125I]RTI-55 from human SERT expressed in HEK293 cells; type: cell-based
Summary of the method: (§2)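 Membranes from HEK293 cells expressing hDAT or hSERT, grown to 80% confluence, lysed in 2 mM HEPES/1 mM EDTA, spun and resuspended in 0.32 M sucrose. About 10–15 µg protein preincubated 10 min with compound in Krebs-HEPES pH 7.4 (0.1% DMSO final). Filtered on GF/C. Non-specific binding: 5 µM mazindol (DAT) or 5 µM imipramine (SERT). Duplicates, 2–3 experiments, IC50 converted to Ki by Cheng-Prusoff.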

[3] = biological target: T3, Sodium-dependent noradrenaline transporter (Homo sapiens, UniProt P23975); assay: Displacement of [125I]RTI-55 from human NET expressed in HEK293 cells; type: cell-based
[4] = biological target: T2, Sodium-dependent serotonin transporter; assay: Inhibition of [3H] serotonin uptake into human SERT expressed in HEK293 cells; type: functional, cell-based; summary of the method: as §1
[5] = biological target: T1, Sodium-dependent dopamine transporter; assay: Displacement of [125I]RTI-55 from human DAT expressed in HEK293 cells; type: cell-based; summary of the method: as §2
[6] = biological target: T3, Sodium-dependent noradrenaline transporter; assay: Inhibition of [3H] norepinephrine uptake into human NET expressed in HEK293 cells; type: functional, cell-based
[7] = biological target: D(1A) dopamine receptor (Homo sapiens, UniProt P21728); assay: Inhibitory activity against dopamine D1
[8] = biological target: T4, 5-hydroxytryptamine receptor 1A (Homo sapiens, UniProt P08908); assay: Inhibitory activity against 5HT1A
T4 sequence (P08908 whole entry): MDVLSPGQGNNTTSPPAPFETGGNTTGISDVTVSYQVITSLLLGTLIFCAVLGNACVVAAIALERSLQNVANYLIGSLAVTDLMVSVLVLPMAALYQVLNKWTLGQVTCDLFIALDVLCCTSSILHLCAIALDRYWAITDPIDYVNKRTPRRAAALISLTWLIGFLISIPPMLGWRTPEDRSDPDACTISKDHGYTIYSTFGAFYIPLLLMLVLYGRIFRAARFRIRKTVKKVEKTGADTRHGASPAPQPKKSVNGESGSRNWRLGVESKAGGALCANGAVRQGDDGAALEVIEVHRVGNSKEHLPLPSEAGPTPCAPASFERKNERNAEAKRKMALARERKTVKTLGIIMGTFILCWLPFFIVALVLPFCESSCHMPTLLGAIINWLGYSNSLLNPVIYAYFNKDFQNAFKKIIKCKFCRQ

[9] = biological target: 5-hydroxytryptamine receptor 1B (Homo sapiens, UniProt P28222); assay: Inhibitory activity against 5HT1B
[10] = biological target: D(2) dopamine receptor (Homo sapiens, UniProt P14416); assay: Inhibitory activity against dopamine D2
[11] = biological target: D(3) dopamine receptor (Homo sapiens, UniProt P35462); assay: Inhibitory activity against dopamine D3
[12] = biological target: T5, 5-hydroxytryptamine receptor 2C (Homo sapiens, UniProt P28335); assay: Inhibitory activity against 5HT1C
T5 sequence (P28335 whole entry): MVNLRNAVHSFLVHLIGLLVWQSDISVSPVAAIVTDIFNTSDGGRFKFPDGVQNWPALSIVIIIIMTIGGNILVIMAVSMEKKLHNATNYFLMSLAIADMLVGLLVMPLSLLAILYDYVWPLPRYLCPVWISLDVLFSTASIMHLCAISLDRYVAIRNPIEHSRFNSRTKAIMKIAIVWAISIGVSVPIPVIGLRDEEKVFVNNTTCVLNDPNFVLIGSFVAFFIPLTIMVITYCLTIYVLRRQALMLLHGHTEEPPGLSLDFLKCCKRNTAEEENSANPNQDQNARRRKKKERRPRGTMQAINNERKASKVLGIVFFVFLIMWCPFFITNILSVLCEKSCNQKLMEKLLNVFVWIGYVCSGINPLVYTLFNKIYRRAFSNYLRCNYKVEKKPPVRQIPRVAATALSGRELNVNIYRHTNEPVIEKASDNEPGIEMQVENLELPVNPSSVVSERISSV

Chain of 5-hydroxytryptamine receptor 1B (P28222 whole entry): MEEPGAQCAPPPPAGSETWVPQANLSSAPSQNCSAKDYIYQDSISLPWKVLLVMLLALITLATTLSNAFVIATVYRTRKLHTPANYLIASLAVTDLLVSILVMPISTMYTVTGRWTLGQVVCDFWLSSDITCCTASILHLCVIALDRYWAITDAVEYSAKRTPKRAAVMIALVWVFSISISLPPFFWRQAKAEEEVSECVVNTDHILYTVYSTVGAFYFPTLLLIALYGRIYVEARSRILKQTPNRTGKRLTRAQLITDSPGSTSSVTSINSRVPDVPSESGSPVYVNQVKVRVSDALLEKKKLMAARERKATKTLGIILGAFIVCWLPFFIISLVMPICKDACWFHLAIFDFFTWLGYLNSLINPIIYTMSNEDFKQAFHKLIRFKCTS
T1 sequence (Q01959 whole entry): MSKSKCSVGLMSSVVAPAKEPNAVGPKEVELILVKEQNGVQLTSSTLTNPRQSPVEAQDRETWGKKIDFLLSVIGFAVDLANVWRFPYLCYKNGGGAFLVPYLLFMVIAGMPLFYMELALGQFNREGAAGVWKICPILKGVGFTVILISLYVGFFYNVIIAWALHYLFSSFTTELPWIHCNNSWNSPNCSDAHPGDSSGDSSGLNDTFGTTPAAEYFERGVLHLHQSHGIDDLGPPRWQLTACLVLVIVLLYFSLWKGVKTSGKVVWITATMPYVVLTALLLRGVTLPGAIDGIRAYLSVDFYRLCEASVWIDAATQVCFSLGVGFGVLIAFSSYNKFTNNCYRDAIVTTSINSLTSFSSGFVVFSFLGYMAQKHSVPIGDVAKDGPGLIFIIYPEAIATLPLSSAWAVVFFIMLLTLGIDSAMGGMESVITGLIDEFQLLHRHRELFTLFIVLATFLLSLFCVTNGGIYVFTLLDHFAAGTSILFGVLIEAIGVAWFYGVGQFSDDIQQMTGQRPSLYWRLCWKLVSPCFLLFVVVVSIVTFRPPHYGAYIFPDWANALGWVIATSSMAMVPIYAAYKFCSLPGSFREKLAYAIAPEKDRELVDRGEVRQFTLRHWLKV
Chain of D(1A) dopamine receptor (P21728 whole entry): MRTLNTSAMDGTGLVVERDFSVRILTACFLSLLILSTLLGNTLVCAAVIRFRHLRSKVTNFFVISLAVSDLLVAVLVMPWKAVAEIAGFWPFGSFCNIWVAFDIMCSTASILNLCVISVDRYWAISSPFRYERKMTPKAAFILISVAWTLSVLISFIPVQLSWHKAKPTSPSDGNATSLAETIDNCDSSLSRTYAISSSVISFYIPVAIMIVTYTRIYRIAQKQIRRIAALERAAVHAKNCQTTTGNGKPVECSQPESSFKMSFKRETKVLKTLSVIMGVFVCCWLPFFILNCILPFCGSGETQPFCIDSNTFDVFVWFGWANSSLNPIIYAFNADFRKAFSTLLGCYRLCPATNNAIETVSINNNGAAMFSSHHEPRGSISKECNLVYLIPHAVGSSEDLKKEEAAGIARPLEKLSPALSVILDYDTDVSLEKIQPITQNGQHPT
Chain of D(2) dopamine receptor (P14416 whole entry): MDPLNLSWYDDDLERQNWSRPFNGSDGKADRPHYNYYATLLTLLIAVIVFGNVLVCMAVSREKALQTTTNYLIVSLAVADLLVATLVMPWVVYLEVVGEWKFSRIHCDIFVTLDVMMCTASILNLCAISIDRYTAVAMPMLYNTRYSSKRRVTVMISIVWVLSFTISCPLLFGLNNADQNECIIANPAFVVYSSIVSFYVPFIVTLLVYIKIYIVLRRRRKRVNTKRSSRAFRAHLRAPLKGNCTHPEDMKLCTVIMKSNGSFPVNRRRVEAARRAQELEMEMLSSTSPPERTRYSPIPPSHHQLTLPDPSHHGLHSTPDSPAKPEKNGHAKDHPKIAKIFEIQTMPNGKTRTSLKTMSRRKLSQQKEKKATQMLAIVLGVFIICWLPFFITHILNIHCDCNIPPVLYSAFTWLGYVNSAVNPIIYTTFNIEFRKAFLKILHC
Chain of D(3) dopamine receptor (P35462 whole entry): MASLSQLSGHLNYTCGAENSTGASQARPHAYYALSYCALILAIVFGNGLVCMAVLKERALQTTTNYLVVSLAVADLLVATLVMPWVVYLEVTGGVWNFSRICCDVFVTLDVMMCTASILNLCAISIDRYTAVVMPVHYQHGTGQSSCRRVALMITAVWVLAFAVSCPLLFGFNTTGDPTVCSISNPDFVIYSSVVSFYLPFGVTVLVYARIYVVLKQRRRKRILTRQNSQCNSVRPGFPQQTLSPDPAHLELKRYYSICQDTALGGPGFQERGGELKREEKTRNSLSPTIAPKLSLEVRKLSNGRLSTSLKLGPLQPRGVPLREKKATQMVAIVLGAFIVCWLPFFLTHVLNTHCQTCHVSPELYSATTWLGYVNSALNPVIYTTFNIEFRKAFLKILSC
T3 sequence (P23975 whole entry): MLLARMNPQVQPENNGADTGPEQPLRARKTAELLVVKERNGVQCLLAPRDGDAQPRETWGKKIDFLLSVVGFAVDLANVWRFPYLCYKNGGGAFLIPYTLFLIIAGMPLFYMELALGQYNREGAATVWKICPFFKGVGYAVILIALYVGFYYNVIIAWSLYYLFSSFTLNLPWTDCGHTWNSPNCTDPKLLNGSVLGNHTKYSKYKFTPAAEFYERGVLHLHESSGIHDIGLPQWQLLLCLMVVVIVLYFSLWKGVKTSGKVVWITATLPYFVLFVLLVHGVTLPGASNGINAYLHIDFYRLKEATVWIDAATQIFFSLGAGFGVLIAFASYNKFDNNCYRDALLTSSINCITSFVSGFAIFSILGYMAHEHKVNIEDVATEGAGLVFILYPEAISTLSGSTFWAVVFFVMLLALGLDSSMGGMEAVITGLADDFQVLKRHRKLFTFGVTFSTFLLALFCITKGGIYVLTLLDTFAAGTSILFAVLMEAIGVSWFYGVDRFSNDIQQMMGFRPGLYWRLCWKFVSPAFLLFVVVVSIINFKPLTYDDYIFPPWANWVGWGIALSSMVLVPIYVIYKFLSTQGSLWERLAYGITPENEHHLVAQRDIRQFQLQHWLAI
T2 sequence (P31645 whole entry): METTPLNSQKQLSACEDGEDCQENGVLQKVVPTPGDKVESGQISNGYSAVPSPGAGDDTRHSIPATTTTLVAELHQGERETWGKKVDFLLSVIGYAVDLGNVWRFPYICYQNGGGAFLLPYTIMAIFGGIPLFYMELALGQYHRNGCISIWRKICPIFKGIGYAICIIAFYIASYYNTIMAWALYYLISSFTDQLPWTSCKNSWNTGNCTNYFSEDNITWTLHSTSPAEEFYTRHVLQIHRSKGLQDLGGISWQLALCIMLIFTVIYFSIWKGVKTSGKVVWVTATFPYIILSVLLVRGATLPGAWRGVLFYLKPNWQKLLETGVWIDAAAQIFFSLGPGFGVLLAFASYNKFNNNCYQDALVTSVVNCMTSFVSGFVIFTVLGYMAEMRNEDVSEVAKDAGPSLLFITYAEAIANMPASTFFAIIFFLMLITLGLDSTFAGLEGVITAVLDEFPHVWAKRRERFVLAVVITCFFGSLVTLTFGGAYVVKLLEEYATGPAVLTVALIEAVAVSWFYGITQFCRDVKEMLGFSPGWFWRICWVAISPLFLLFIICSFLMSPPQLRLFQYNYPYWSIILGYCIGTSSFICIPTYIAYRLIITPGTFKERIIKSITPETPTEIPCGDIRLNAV

Row | Compound | IC50 [1] [nM] | Ki [2] [nM] | Ki [3] [nM] | IC50 [4] [nM] | Ki [5] [nM] | IC50 [6] [nM] | IC50 [7] [nM] | IC50 [8] [nM] | IC50 [9] [nM] | IC50 [10] [nM] | IC50 [11] [nM] | IC50 [12] [nM]
1 | CCCC(C(=O)c1ccc(C(=O)OC)cc1)N1CCCC1 (centres undefined) | 154 | 3650 | 1140 | 2350 | 360 |  |  |  |  |  |  | 
2 | CCCC(C(=O)c1ccc(-c2ccco2)cc1)N1CCCC1 (centres undefined) | 122 | 3330 | 95 | 2180 | 105 | 93 |  |  |  |  |  | 
3 | CCCC(CN1CCCC1)C(=O)c1ccc(Cl)c(Cl)c1 (centres undefined) | 2900 | 630 | > 10000 | 710 | 1530 |  |  |  |  |  |  | 
4 | CCC(C(=O)c1ccc(Cl)c(Cl)c1)N1CCCC1 (centres undefined) |  | 810 | 262 | 441 |  | 18.5 |  |  |  |  |  | 
5 | C=CCC(C(=O)c1ccc(Cl)c(Cl)c1)N1CCCC1 (centres undefined) | 18.3 | 1060 | 509 | 440 | 39.9 | 24.9 |  |  |  |  |  | 
6 | Cc1ccc(C(=O)C(CC(C)C)N2CCCC2)cc1 (centres undefined) | 5.9 | 2870 | 259 | 2040 | 13.7 | 18 |  |  |  |  |  | 
7 | C=CCC(C(=O)c1ccc(C)cc1)N1CCCC1 (centres undefined) | 55 | > 10000 | 1400 |  | 90.5 | 88 |  |  |  |  |  | 
8 | CCCC(C(=O)c1ccc(I)cc1)N1CCCC1 (centres undefined) | 32 | 301 | 310 | 197 | 81.4 | 46.5 |  |  |  |  |  | 
9 | CCCC(C(=O)c1ccc(C#N)cc1)N1CCCC1 (centres undefined) | 1000 | > 10000 | > 10000 |  | 5900 |  |  |  |  |  |  | 
10 | CCCC(CN1CCCC1)C(=O)c1ccc(C)cc1 (centres undefined) |  | 4100 | > 10000 | 4800 | > 10000 |  |  |  |  |  |  | 
11 | CCCC(C(=O)c1ccc(O)c(O)c1)N1CCCC1 (centres undefined) | 42 | > 10000 | 219 |  | 84 | 7.6 |  |  |  |  |  | 
12 | CCC(CC(=O)c1ccc(C)cc1)N1CCCC1 (centres undefined) |  | > 10000 | > 10000 |  | > 10000 |  | > 10000 | > 10000 | > 10000 | > 10000 | > 10000 | > 10000
13 | CCCC(C(=O)c1ccccc1C)N1CCCC1 (centres undefined) | 63 | 3720 | 425 | 2020 | 59.7 | 19.7 | > 10000 | > 10000 | > 10000 | > 10000 | > 10000 | > 10000
14 | CCCC(C(=O)c1ccc(Cl)c(Cl)c1)N1CCCC1 (centres undefined) | 43 | 199 | 37.8 | 600 | 11.5 | 21 |  |  |  |  |  | 
15 | CCCC(C(=O)c1ccc(CO)cc1)N1CCCC1 (centres undefined) | 44.3 | > 10000 | 150 |  | 48.7 | 12.4 |  |  |  |  |  | 
16 | CCCC(C(=O)c1ccc(O)cc1)N1CCCC1 (centres undefined) | 49.7 | > 10000 | 1290 |  | 125 | 86.7 | > 10000 | > 10000 | > 10000 | > 10000 | > 10000 | > 10000
17 | CCCC(C(=O)c1ccc(F)cc1)N1CCCC1 (centres undefined) | 185 | > 10000 | 830 |  | 82 | 171 |  |  |  |  |  | 
